Measured values from ChEMBL document CHEMBL1150166, “Cytotoxic 3,20-epoxy-ent-kaurane diterpenoids from Isodon eriocalyx var. laxiflora” (J Nat Prod, 2002).
≈ marks a conversion by molar mass, not a printed value.

How the values were obtained:
K562 = test: Cytotoxicity against human K562 cells after 48 hrs by MTT assay; format: functional, cell-based; details: K562, 48 h
Outline: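 Log-phase K562 cells (5 × 10⁴ cells/mL) were exposed in quadruplicate to 10⁻⁴ to 10⁻⁸ g/L drug for 48 h at 37 °C under 5% CO₂. MTT (5 mg/mL) was then added for 4 h, and formazan was dissolved in 10% SDS/5% isobutanol/HCl for 12 h at room temperature. OD was read at 570 and 630 nm. Controls were saline or DMSO, with cisplatin as the positive control.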

T-24 = test: Cytotoxicity against human T24 cells after 72 hrs by SRB assay; details: T-24, 72 h
A549 = test: Cytotoxicity against human A549 cells after 72 hrs by SRB assay; details: A549, 72 h

C=C1C(=O)[C@]23C[C@H]1CC[C@H]2[C@]12CO[C@H](CC1=O)C(C)(C)[C@H]2[C@H](O)C3=O [LAXIFLORIN J]
IC50 (K562): 0.473 µg/mL (≈ 1.37 µM) | IC50 (T-24): 0.314 µg/mL (≈ 0.912 µM) | IC50 (A549): 49.1 µg/mL (≈ 142 µM)

CC1(C)[C@H]2[C@H](O)C(=O)[C@@]34C[C@@H](CC[C@H]3[C@@]23CO[C@@H]1CC3=O)[C@@H](CO)C4=O [LAXIFLORIN K]
IC50 (K562): 11.9 µg/mL (≈ 32.8 µM) | IC50 (T-24): 1750 µg/mL (≈ 4840 µM)

C=C1[C@@H](OC(C)=O)[C@]23C[C@@]1(O)CC[C@H]2[C@]12CO[C@H](CC1=O)C(C)(C)[C@H]2[C@H](O)C3=O [LAXIFLORIN M]
IC50 (K562): 219 µg/mL (≈ 541 µM)

C=C1[C@@H]2CC[C@@H]3[C@](C2)(C(=O)[C@@H](O)[C@@H]2C(C)(C)[C@H]4CC(=O)[C@@]32CO4)[C@@H]1O [LAXILORIN L]
IC50 (K562): 1.13 µg/mL (≈ 3.25 µM) | IC50 (T-24): 5.16 µg/mL (≈ 14.9 µM) | IC50 (A549): 24.7 µg/mL (≈ 71.2 µM)

C=C1C(=O)[C@]23C[C@H]1CC[C@H]2[C@]12CO[C@H](CC1=O)C(C)(C)C2=C(O)C3=O [MAOECRYSTAL P]
IC50 (K562): 0.132 µg/mL (≈ 0.386 µM) | IC50 (T-24): 0.0512 µg/mL (≈ 0.15 µM) | IC50 (A549): 69.5 µg/mL (≈ 203 µM)
